PostGolgi ctrl: growth inhibition of yeast control strain, primary screen, counter-screen for post-Golgi transport modulator project; 5% of 98,000 active; inhibition, % at 10 µM; efflux-deficient yeast background strain, growth absorbance A615, 16 h; AID 738, 2007
Ecoli tolC: growth inhibitors of E. coli tolC mutant, primary screen, strain BW25113 ΔtolC::kan, 384-well. OD615. growth inhibition, % at 10 µM (by protocol). 2.2% of 65,000 active. AID 573, 2007;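 active means growth inhibition at or above a cutoff equal to the mean over every tested compound plus 3 SD, cut at about 60% in these data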;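 further: growth measured after 20 h incubation at 37 °C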
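signal = optical density read at 615 nm | test system = E. coli ΔtolC::kan strain BW25113 | timing = 20 h compound exposure of bacteria at 37 °C | buffer or medium = LB medium plus 50 µg/mL kanamycin | compound dosing = 10 µM final, single dose | evaluation = % inhibition of E. coli growth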
PostGolgi yeast: phenotypic screen on post-Golgi transport, primary screen. post-Golgi transport phenotypic cell assay. inhibition, % at 10 µM. 0.9% of 98,000 active. AID 739, 2007;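 further: yeast cells grown in 1536-well plates; yeast grown about 18 h at 30C before absorbance read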
EphB4 antag: EphB4-ephrin-B2 interaction antagonists, primary screen, biochemical, TNYL-RAW peptide probe, fluorescence polarization; inhibition, % at 7 µM; Ephrin type-B receptor 4 (Homo sapiens), P54760; EphB4 LBD / TNYL-RAW-Alexa532 peptide; 0.15% of 97,000 active; AID 720, 2007;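 active means inhibition above the screen-wide mean inhibition plus 3 SD, cut at about 15% in these data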;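 further: 0% = DMSO wells and 100% = excess unlabeled TNYL-RAW peptide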
Target sequence (P54760 whole entry, looked up, the tested form may be a part): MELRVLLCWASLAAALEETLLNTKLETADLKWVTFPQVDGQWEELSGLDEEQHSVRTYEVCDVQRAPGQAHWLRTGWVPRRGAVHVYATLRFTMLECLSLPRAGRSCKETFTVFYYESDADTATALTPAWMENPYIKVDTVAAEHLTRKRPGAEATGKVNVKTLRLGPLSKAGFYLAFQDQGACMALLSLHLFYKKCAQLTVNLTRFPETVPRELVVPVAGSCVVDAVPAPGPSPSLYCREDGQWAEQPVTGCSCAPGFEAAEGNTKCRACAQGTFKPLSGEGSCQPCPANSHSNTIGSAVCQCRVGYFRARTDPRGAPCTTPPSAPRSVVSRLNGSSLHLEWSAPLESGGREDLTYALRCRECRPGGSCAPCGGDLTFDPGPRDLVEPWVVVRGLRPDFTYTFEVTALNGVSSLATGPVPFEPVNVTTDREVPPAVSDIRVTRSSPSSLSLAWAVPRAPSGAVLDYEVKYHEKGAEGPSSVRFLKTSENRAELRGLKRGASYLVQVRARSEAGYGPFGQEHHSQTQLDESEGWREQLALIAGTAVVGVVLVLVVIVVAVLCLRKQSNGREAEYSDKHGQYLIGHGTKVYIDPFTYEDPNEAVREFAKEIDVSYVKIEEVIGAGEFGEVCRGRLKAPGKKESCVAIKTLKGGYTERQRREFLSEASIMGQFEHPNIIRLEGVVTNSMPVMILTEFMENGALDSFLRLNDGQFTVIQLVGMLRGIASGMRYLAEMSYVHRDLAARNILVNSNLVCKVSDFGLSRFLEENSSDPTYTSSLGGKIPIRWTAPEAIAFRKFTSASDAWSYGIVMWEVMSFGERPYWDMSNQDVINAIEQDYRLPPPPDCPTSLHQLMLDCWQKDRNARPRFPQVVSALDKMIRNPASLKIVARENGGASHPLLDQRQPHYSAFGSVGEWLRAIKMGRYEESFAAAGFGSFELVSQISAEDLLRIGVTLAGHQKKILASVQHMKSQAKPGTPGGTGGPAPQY
E coli WT exp: growth inhibitors of wild-type E. coli, primary screen, strain BW25113, expanded library, OD600; 0.15% of 98,000 active; AID 710, 2007; growth inhibition, % at 100 µM; OD600 absorbance;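 active means growth inhibition above about 50% at one test dose, limit read from the data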;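 further: growth measured after 20 h incubation at 37 °C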
Numbers without * were called inactive; . = no result given. Shown are actives, neighbours in structure and some others; about 6% of the full set was active somewhere. Unless noted, no stated cut-off is given here; in the data, active means inhibition above about 30%; inactive means the rest.

SMILES	PostGolgi ctrl	Ecoli tolC	PostGolgi yeast	EphB4 antag	E coli WT exp
CCOC(=O)c1c(CN2CCOCC2)n(-c2ccccc2)c2cc(Br)c(OC)cc12	54*	.	-1	6	-25
O=C(NCc1ccco1)N1c2ccccc2Sc2ccccc21	10	22	1	0	2
CCOc1ccc(C(Nc2ccc(C)cc2)P2(=O)OCCC(C)O2)cc1 (centres undefined)	28	.	-8	-2	2
Cc1noc(C)c1CSc1nc2sc(C)c(C)c2c(=O)n1C1CCCC1	-3	0	7	0	6
C=CCn1c(SCc2ccccc2C#N)nnc1-c1cc(Br)ccc1O	52*	38	-8	2	-8
CCOC(=O)c1c(C)oc2c1cc(O)c1ccccc12	39*	-9	-6	-4	4
Cc1nn(-c2ccccc2)c2c1C(=O)N(Cc1ccccc1)C(=O)C(C)(C)C2	24	.	3	1	0
Cc1cc(C)n(-c2nc3c(c(=O)[nH]c(=O)n3C)n2CCc2ccccc2)n1	56*	2	-3	7	4
CCCCn1c(NC(=O)c2ccc(F)cc2)c(C#N)c2nc3ccccc3nc21	.	88*	.	.	.
Cc1cccc(-c2noc(CCCC(=O)N3CCOCC3)n2)c1	2	.	7	-2	10
Cc1[nH]nc(N=CC2=C(O)CC(c3ccco3)CC2=O)c1-c1ccccc1 (centres undefined)	45*	19	4	-2	-3
Cc1sc2ncnc(NCC3(N4CCOCC4)CCCCC3)c2c1C	33*	.	32*	2	-6
c1cc2c(cc1-c1cnc3n1CCC3)OCCO2	37*	2	-6	-2	12
CCOP(=O)(c1ccccc1)c1nc(-c2ccc(F)cc2)oc1N1CCCCC1 (centres undefined)	32*	16	-2	-1	-2
O=c1ccc(/C=C/c2ccccc2)nn1Cc1ccccc1Cl	41*	.	-5	0	-16
CCS(=O)(=O)N1CCC(C(=O)NCc2ccc(F)cc2Cl)CC1	-4	-7	-3	-2	5
CCOc1nc(SCCOc2ccccc2)nc(N(C)C)n1	5	2	41*	.	7
CCCCNC(=O)C(=O)NC(C)CCc1ccccc1 (centres undefined)	3	.	-5	6	-3
Cc1cccc(C)c1NC(=O)N1C(C(=O)O)CSC1C(=O)O (centres undefined)	1	.	-1	7	0
O=C(NCCOC12CC3CC(CC(C3)C1)C2)c1cccc(Br)c1	20	.	1	-1	-3
CCc1ccccc1N(C)C(=O)CCc1nc(-c2ccc(C)cc2)no1	44*	100*	-8	-5	-14
COc1c(Cl)cc(-c2noc(C)c2C(=O)NCCc2ccc(C)cc2)cc1Cl	37*	.	2	-9	1
CC1CCN(C(=O)CSc2nnc(CNc3ccc(F)cc3)n2Cc2ccco2)CC1	1	.	3	2	7
Clc1ccc(-c2noc(CCCOc3ccccc3)n2)cc1	8	.	0	10	-4
CCC(=O)Nc1cccc(Oc2nc(C)cc(C)c2C#N)c1	3	.	-2	4	2
SMILES	PostGolgi ctrl	Ecoli tolC	PostGolgi yeast	EphB4 antag	E coli WT exp
Cn1c(Cl)cnc1C1CC(=O)c2cc(Cl)ccc2O1 (centres undefined)	38*	5	-2	-4	-3
CCOC(=O)c1c(NC(=O)CSc2nnnn2CC)sc(C)c1C	23	18	-2	-10	-7
Cn1c(Sc2ccccc2Cl)c(C=O)c2ccccc21	13	.	5	-6	-8
Cc1cccc(-c2cc3nc4c(c(NCc5ccco5)n3n2)CCCC4)c1	42*	.	3	-1	-16
CCCn1c(N)c(C(=O)CSc2nc(C)cs2)c(=O)n(C)c1=O	13	.	35*	1	2
CC(=O)c1cn(CC(=O)Nc2ccc(C)cc2C)c2ccccc12	.	.	.	1	.
Cc1ccc(C)c(NS(=O)(=O)c2cc(C(=O)NCCSC3CCCCC3)ccc2C)c1	41*	.	-3	4	-8
COc1ccccc1NS(=O)(=O)c1cc(C(=O)N2CC(C)CC(C)C2)ccc1C (centres undefined)	88*	.	87*	-4	4
COc1ccc(C2c3sc(=O)[nH]c3SC3C4CCC(C4)C23)cc1 (centres undefined)	27	100*	8	2	-8
O=C(NCCc1ccccc1)C1CCN(S(=O)(=O)c2cccs2)CC1	-2	-3	-3	5	-7
Cc1nc2ccc(NS(=O)(=O)c3c(C)c(C)cc(C)c3C)cc2s1	36*	.	10	1	3
O=C(Nc1cccc(F)c1)N(Cc1ccc(Cl)cc1)CC(O)C(F)(F)F (centres undefined)	58*	.	13	4	7
COc1ccc(-c2ccnc3nc(Sc4ncc(C(F)(F)F)cc4Cl)nn23)cc1	40*	.	-7	-5	-12
Cc1cccc(OCCn2c(-c3ccco3)nc3ccccc32)c1	30*	.	12	0	-10
Cc1ccc(Cn2c(SCCN3CCCCC3)nc3c2c(=O)n(C)c(=O)n3C)cc1	9	3	10	16*	1
COc1cc2cc3c(N)c(C(=O)Nc4sc(C)c(C)c4C#N)sc3nc2cc1OC	11	.	-10	-7	-3
COCCNC(=O)c1ccc(CN2CCOCC2)cc1	.	.	.	-6	.
CCOC(=O)c1c(C)[nH]c(C(=O)COC(=O)C(C)N2C(=O)C3CCCCC3C2=O)c1C (centres undefined)	-7	.	-10	-2	5
CCc1cccc(NC(=O)Nc2cccs2)c1	18	38	14	1	12
CCOC(=O)N1CCN(C(=O)C(CC)n2nc(C)c3sc4ccccc4c3c2=O)CC1 (centres undefined)	28	16	-2	-1	3
CCC1CCc2c(sc(NC(=O)c3ccoc3C)c2C(N)=O)C1 (centres undefined)	30*	12	-1	6	-3
CCOc1ccc(NC(=O)c2cccc3c2C(=O)N(CCOC)C3)cc1	31*	.	3	1	-10
Cc1cccc(N2CCN(C(=O)C(NS(=O)(=O)c3cccs3)c3ccccc3)CC2)c1C (centres undefined)	40*	.	-4	2	-8
COc1ccc(S(=O)(=O)N2CCCN(Cc3cccc(F)c3)CC2)cc1	45*	14	2	-3	6
CCS(=O)(=O)N1CCN(C2CCC(c3ccccc3)CC2)CC1 (centres undefined)	15	-1	2	-2	1
O=S(=O)(c1ccccc1)c1cnn(-c2ccccc2)c1-c1ccc(Cl)cc1	39*	.	6	1	-19
CCc1cc2c(=O)n(-c3ccc(C)cc3)cnc2s1	.	.	.	2	.
Cc1ccc(S(=O)(=O)C(C#N)c2nc3ccccc3nc2N2CCCCC2)cc1 (centres undefined)	.	36	.	.	.
Cc1ccc(-c2nnc(N3CCN(S(C)(=O)=O)CC3)c3ccccc23)cc1	7	34	6	-2	2
CCc1ccc2oc(-c3cccc(NC(=O)c4cccnc4)c3)nc2c1	74*	37	2	0	-7

Screens deposited in PubChem by several laboratories.
